Screening data (PubChem BioAssay)
The list is not random: actives were taken first. Their share in the collection is about 2%.
XiGFP reactiv: activators of X-chromosome reactivation in mouse fibroblasts; XiGFP mouse fibroblasts, % GFP-positive cells imaging, 3 d; cells co-treated with 5-aza-dC sensitizer; scaled so ellipticine positive control = 100%; activation, % at 7.58 µM; actives 0.055% (n = 360,000); AID 743238;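 active = mean normalized replicate activation at least 10% and every replicate at or above 10%; inconclusive = only one of the two criteria met; inactive = mean below 10% and not all replicates reach 10%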
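System: 68-5-11 XiGFP fibroblast line | Buffer or medium: DMEM containing 5-aza-dC | Compound: Single point | Times: Compounds 3 days, fix/stain 15 min at room temperature | Benchmarks: Positive control ellipticine, 6 µM final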
CaV13 FRET inh: Primary screen for inhibitors of IQ motif and Ca2+-dependent inactivation inhibitor domain binding in CACNA1D, Förster resonance energy transfer in living cells, … | actives 0.098% (n = 340,000) | inhibition, % at 12.3 µM | HEK cells, CFP/YFP FRET ICDI-IQ, plate reader, 10 min; percent FRET-ratio fall versus neutral wells | AID 743397;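 active = mean replicate inhibition of at least 30% and at least 1% of replicates passing that level; inconclusive = only one of the two criteria is met; inactive = neither criterion is met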
Casp6 inh: blocks human caspase-6 cleavage activity | P55212 | purified caspase-6, Z-VEID-R110 cleavage fluorescence | inhibition, % at 12.5 µM | actives 0.53% (n = 350,000);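 active = mean inhibition across replicates at least about 35%, with every replicate also reaching that limit, limit read from the data; inconclusive = only one of the two criteria met; inactive = neither criterion met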
Target sequence (P55212 24-179 limits assumed): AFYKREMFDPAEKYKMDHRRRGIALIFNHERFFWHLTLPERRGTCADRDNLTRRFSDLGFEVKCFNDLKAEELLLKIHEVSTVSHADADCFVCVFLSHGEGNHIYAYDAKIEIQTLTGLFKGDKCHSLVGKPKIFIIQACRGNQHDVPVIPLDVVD
Target sequence (P55212 194-293 limits assumed): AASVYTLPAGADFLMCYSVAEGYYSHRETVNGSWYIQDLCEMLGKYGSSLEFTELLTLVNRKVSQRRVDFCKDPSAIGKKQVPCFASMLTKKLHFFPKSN
FN deposit inh: fibronectin deposition inhibition; AH1F fibroblasts, Alexa488-fibronectin deposition fluorescence, overnight; inhibition, % at 12.6 µM; actives 0.086% (n = 350,000);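 active = mean inhibition across replicates of 30% or more, regardless of how many single replicates reach that level; inconclusive = mean under 30% yet at least half of replicates reach 30%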
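Assay system: AH1F fibroblasts assembling fluorescent fibronectin matrix; Amount: 10000 AH1F cells per well; Buffer or medium: DMEM, 2% serum; Probe or stimulus: Alexa488-fibronectin, 24 nM final in well; Doses: single compound dose, delivered by pin transfer; Incubation: 1 h adhesion, overnight exposure; Measured by: fluorescence 485/525 nm; Read-out: fibronectin deposition inhibition.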
DENV2 CPE: protects cells from dengue virus 2 cytopathic effect. actives 1.7% (n = 350,000). CPE inhibition, % at 9.99 µM. AID 651640. DENV2-infected cells, cytopathic effect rescue, plate reader; in the data active = CPE inhibition above about 20%, passing the limit was not always enough; inconclusive = no clear call, values can overlap the other calls; tested in BHK-21 cells
Of the large screens only hits and unclear results are named; the others gave an inactive call; ! = not confirmed by another sample.

COc1cccc(S(=O)(=O)N2C[C@@H](O)COC[C@@H]3O[C@@H](CC(=O)N4CCCCC4)CC[C@H]32)c1	DENV2 CPE 29 (no result: CaV13 FRET inh)
COc1cc(OC)cc(C(=O)Nc2cccc(NC(=O)c3cccs3)c2)c1	none
CC(=O)NC[C@@H]1[C@H](c2ccc(-c3ccccc3F)cc2)[C@H](CO)N1C(=O)C1CC1	none (no result: CaV13 FRET inh)
COc1ccc(CN(C)C[C@H]2Oc3c(NS(=O)(=O)c4ccccc4)cccc3C(=O)N([C@@H](C)CO)C[C@@H]2C)cc1	none (no result: CaV13 FRET inh, Casp6 inh, FN deposit inh)
CCN(CC)c1ccc(C(=C2C=CC(=[N+](CC)CC)C=C2)c2ccccc2)cc1	FN deposit inh 38
CCN1C(=O)[C@H]2[C@@H](c3ccc(OC)cc3)N3C(=O)CN(Cc4ccccc4)C(=O)[C@@]3(Cc3ccccc3)[C@H]2C1=O	none (no result: DENV2 CPE)
CO[C@H]1CN(C)C(=O)c2ccc(NS(=O)(=O)c3cccc(Cl)c3)cc2OC[C@@H](C)NC[C@H]1C	Casp6 inh 41 (no result: CaV13 FRET inh, DENV2 CPE)
Cc1cc2cc3c(C)cc(=O)oc3c(C)c2o1	none
C[C@@H]1CN([C@@H](C)CO)C(=O)c2cc(C3=CCCCC3)cnc2O[C@@H]1CN(C)C(=O)Nc1ccc(F)cc1	none (no result: CaV13 FRET inh)
C[C@@H]1CN([C@@H](C)CO)C(=O)c2cc(NC(=O)Nc3ccc(F)cc3)ccc2O[C@@H](C)CCCCO[C@@H]1CN(C)CC1CCCCC1	none (no result: CaV13 FRET inh, FN deposit inh)
CN1CCN(C(=O)C[C@@H]2CC[C@@H]3[C@H](COC[C@@H](O)CN3S(=O)(=O)c3cccc(Cl)c3)O2)CC1	none (no result: CaV13 FRET inh)
CCN(CC)c1ccc(C(=O)NNC(=O)CCl)cc1	none
O=S(=O)(NC[C@H]1N[C@@H](CO)[C@H]1c1ccc(C2=CCCC2)cc1)c1ccccc1	DENV2 CPE 32.1 (no result: CaV13 FRET inh)
C[C@@H]1CN([C@@H](C)CO)C(=O)Cc2cc(NC(=O)NC3CCCCC3)ccc2O[C@H]1CN(C)Cc1ccc(C(=O)O)cc1	none (no result: CaV13 FRET inh, FN deposit inh)
CC(=O)N1[C@H](CO)[C@@H](c2ccc(-c3cccc(F)c3)cc2)[C@H]1CNC(=O)C1CC1	DENV2 CPE 124 (no result: CaV13 FRET inh, Casp6 inh)
O=C1C=C(c2c(O)ccc3ccccc23)c2ccccc2C1=O	none
CC(=O)Nc1scc(C)c1-c1nc2ccccc2s1	DENV2 CPE 50.3
COc1ccc(NC(=O)N(C)C[C@@H]2Oc3ccc(NC(=O)Nc4ccc(F)cc4)cc3CC(=O)N([C@@H](C)CO)C[C@@H]2C)cc1	DENV2 CPE 50 (no result: CaV13 FRET inh, FN deposit inh)
CCc1cc(Cn2nc(-c3ccccc3)cc2C(=O)NCC2CC2)on1	DENV2 CPE 48
CNC[C@H]1OCCCC[C@@H](C)Oc2ccc(NS(=O)(=O)c3ccc(C)cc3)cc2C(=O)N([C@H](C)CO)C[C@H]1C	none (no result: CaV13 FRET inh, DENV2 CPE)
CS(=O)(=O)Nc1ccc2c(c1)[C@H]1C[C@H](CC(=O)N3CCOCC3)O[C@@H](CO)[C@H]1O2	none (no result: CaV13 FRET inh)
C[C@H](CO)N1C[C@H](C)[C@H](CN(C)C(=O)CN2CCOCC2)Oc2ncc(-c3cncnc3)cc2C1=O	none (no result: CaV13 FRET inh, Casp6 inh, DENV2 CPE)
CCn1c2ccccc2c2cc(NC(=O)c3cccc(OC)c3OC)ccc21	none
COc1ccc([C@@H]2C/C=C\C[C@H](c3ccc(F)cc3)NC(=O)CCC(=O)N2)c(OC)c1	none (no result: CaV13 FRET inh, Casp6 inh, DENV2 CPE)
N#Cc1cccc(-c2ccc(C3[C@@H]4CN(C(=O)c5cccnc5)C[C@H]3N4)cc2)c1 (stereo partly drawn)	DENV2 CPE 83.6! (no result: CaV13 FRET inh, Casp6 inh)
COc1ccc(S(=O)(=O)Nc2ccc3c(c2)C(=O)N([C@@H](C)CO)C[C@H](C)[C@@H](CN(C)Cc2ccc4c(c2)OCO4)OCCCC[C@H](C)O3)cc1	none (no result: CaV13 FRET inh)
CCN1C(=O)[C@H]2[C@@H](c3ccc(OC)cc3)N3C(=O)CN(CCOC)C(=O)[C@@]3(C)[C@H]2C1=O	DENV2 CPE 98
COc1ccc(S(=O)(=O)Nc2ccc3c(c2)C(=O)N([C@@H](C)CO)C[C@H](C)[C@H](CN(C)C(=O)NC2CCCCC2)OCCCC[C@H](C)O3)cc1	none (no result: CaV13 FRET inh)
OCCc1ccc(NCCc2cccs2)cc1	DENV2 CPE 20.9
C[C@H]1CN([C@@H](C)CO)C(=O)c2cccc(NC(=O)C3CC3)c2O[C@@H]1CN(C)C(=O)NC1CCCCC1	DENV2 CPE 54.1 (no result: CaV13 FRET inh, FN deposit inh)
Cc1ccc(S(=O)(=O)Nc2ccc(Nc3ccccc3)cc2)cc1	CaV13 FRET inh 68.5
O=C(Nc1ccc(F)cc1)C(c1cccc(F)c1)N1CCN(C(=O)c2ccco2)CC1 (stereo not drawn)	DENV2 CPE 47.2
CC#CCN1C(=O)N[C@@H](c2ccccc2)C(C(=O)OC)=C1C	DENV2 CPE 32.6
COc1ccc(-c2ccc3c(c2)[C@@H]2C[C@H](N(C)C(=O)C(C)(C)C)[C@H]([C@H](C)O)C(=O)N2CC3)cc1	DENV2 CPE 129 (no result: Casp6 inh)
